Measured values from EPA's CvTdb concentration-time database.

Legend:
Rat [1] = assay: concentration in plasma after dosing; conditions: 20 h; dosed: Pyridine; 25 mg/kg; oral; Male; F344
rat [2] = assay: concentration in expired air after dosing; negative times count back from the end of exposure; conditions: dosed: 1,1-dichloroethylene, inhalation, duration: 3 hr, male, Sprague-Dawley
Rat [3] = assay: concentration in brain after dosing; conditions: 10 min; dosed: alpha-Thujone; 25 mg/kg; oral; Male; Harlan Sprague Dawley
Rat [4] = assay: concentration in brain after dosing; conditions: 10 min; dosed: alpha-Thujone; 25 mg/kg; oral; Male; Harlan Sprague Dawley; remark: listed apart in the source
Rat [5] = assay: concentration in kidney after dosing; conditions: 96 h; dosed: Perfluorohexane-1-sulphonic acid – potassium salt; 16 mg/kg; oral; Female; Harlan Sprague Dawley
Rat [6] = assay: concentration in plasma after dosing; conditions: 1 h; dosed: Perfluorohexane-1-sulphonic acid – potassium salt; 16 mg/kg; oral; Male; F344
human = assay: amount in urine after dosing (mg cumulative excretion); conditions: dosed: trichloroethylene, inhalation, duration: 8 hr
Method in brief: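 Sampling and analytical methods are those of each source and frequently went unreported. The concentration-versus-time and amount-versus-time points were compiled from published in vivo toxicokinetic studies and two structured collections. Most were digitised from plot screenshots with WebPlotDigitizer, with others copied from tables, in the reported units.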

Rat [7] = assay: concentration in plasma after dosing; conditions: dosed: Methyleugenol, 37 mg/kg, oral, Male, F344/N

c1ccncc1 [Pyridine]
Conditions | concentration in plasma [ng/mL]
Rat [1] | 143

C=C(Cl)Cl [1,1-dichloroethylene]
rat [2]
Conditions | concentration in expired air [ppm]
0.1527 h, 150 ppm | 5.19
0.2485 h, 150 ppm | 3.34
0.2565 h, 25 ppm | 3.35
0.3921 h, 25 ppm | 3.42
0.3921 h, 150 ppm | 3.42
0.4997 h, 150 ppm | 3.48
0.5037 h, 25 ppm | 3.48
9 s, 150 ppm | 121
88 s, 75 ppm | 12.1
205 s, 75 ppm | 6.41

rat [2], during exposure
Conditions | concentration in expired air [ppm]
-15 s, 75 ppm | 63.3
-2.933 h, 75 ppm | 46.2
-2.927 h, 150 ppm | 71.9
-2.926 h, 300 ppm | 190
-2.925 h, 25 ppm | 13.3
-2.861 h, 75 ppm | 48.8
-2.858 h, 25 ppm | 12.4
-2.856 h, 150 ppm | 76.7
-2.798 h, 75 ppm | 52.3
-2.794 h, 25 ppm | 14.7
-2.792 h, 150 ppm | 82.7
-2.733 h, 150 ppm | 88.4
-2.73 h, 75 ppm | 54.3
-2.726 h, 25 ppm | 15
-2.658 h, 75 ppm | 54.9
-2.654 h, 150 ppm | 93.5
-2.651 h, 25 ppm | 16.6
-2.599 h, 75 ppm | 56.2
-2.595 h, 150 ppm | 97.7
-2.591 h, 25 ppm | 17.9
-2.539 h, 75 ppm | 57.5
-2.535 h, 25 ppm | 18.9
-2.531 h, 150 ppm | 104
-2.475 h, 75 ppm | 58.8
-2.46 h, 25 ppm | 19.6
-2.456 h, 150 ppm | 107
-2.408 h, 75 ppm | 58.9
-2.4 h, 25 ppm | 19.6
-2.396 h, 150 ppm | 109
-2.336 h, 25 ppm | 20.6
-2.336 h, 75 ppm | 59.9
-2.336 h, 150 ppm | 108
-2.26 h, 75 ppm | 59.3
-2.257 h, 150 ppm | 110
-2.256 h, 25 ppm | 19.7
-2.197 h, 150 ppm | 112
-2.196 h, 75 ppm | 57.4
-2.189 h, 25 ppm | 19.7
-2.137 h, 150 ppm | 110
-2.129 h, 75 ppm | 60.6
-2.125 h, 25 ppm | 17.6
-2.061 h, 25 ppm | 20.1
-2.061 h, 75 ppm | 61
-2.058 h, 150 ppm | 111
-1.998 h, 150 ppm | 111
-1.997 h, 75 ppm | 60.7
-1.993 h, 25 ppm | 20.5
-1.858 h, 150 ppm | 111
-1.857 h, 75 ppm | 59.8
-1.854 h, 25 ppm | 20.6
-1.738 h, 75 ppm | 60.5
-1.735 h, 150 ppm | 112
-1.73 h, 25 ppm | 20.9
-1.598 h, 75 ppm | 60.6
-1.595 h, 25 ppm | 21.3
-1.595 h, 150 ppm | 113
-1.484 h, 150 ppm | 114
-1.483 h, 25 ppm | 21.4
-1.479 h, 75 ppm | 61.3
-1.344 h, 25 ppm | 21.5
-1.344 h, 150 ppm | 114
-1.343 h, 75 ppm | 60.7
-1.209 h, 150 ppm | 115
-1.208 h, 75 ppm | 60.8
-1.204 h, 25 ppm | 21.5
-1.085 h, 25 ppm | 21.9
-1.085 h, 150 ppm | 117
-1.08 h, 75 ppm | 61.2
-1 s, 25 ppm | 22.2
-0.9371 h, 25 ppm | 21.7
-0.9328 h, 75 ppm | 61.6
-0.9261 h, 150 ppm | 117
-0.8014 h, 75 ppm | 62.6
-0.7986 h, 150 ppm | 119
-0.7936 h, 25 ppm | 22.1
-0.6591 h, 150 ppm | 118
-0.6578 h, 75 ppm | 62
-0.6461 h, 25 ppm | 21.2
-0.5396 h, 150 ppm | 120
-0.5384 h, 75 ppm | 63.7
-0.5345 h, 25 ppm | 22.2
-0.399 h, 25 ppm | 22.6
-0.3988 h, 75 ppm | 63.1
-0.3961 h, 150 ppm | 119
-0.2646 h, 150 ppm | 120
-0.2633 h, 75 ppm | 63.2
-0.2555 h, 25 ppm | 22.1
-0.1359 h, 25 ppm | 22.4
-0.1358 h, 75 ppm | 63.9
-0.1331 h, 150 ppm | 121

CC(C)[C@]12CC(=O)[C@H](C)[C@H]1C2 [alpha-Thujone]
Conditions | concentration in brain [ng/g]
Rat [3] | 1080
Rat [4] | 731

O=S(=O)([O-])C(F)(F)C(F)(F)C(F)(F)C(F)(F)C(F)(F)C(F)(F)F.[K+] [Perfluorohexane-1-sulphonic acid – potassium salt]
Conditions | concentration in kidney [ng/g] | concentration in plasma [ng/mL]
Rat [5] | 5570 | –
Rat [6] | – | 55600

OCC(Cl)(Cl)Cl [trichloroethanol]
human
Conditions | amount in urine
7.932 h, 97 ppm | 111
7.949 h, 54 ppm | 76.3
8.43 h, 97 ppm | 104
8.618 h, 54 ppm | 55.6
9.257 h, 97 ppm | 96.4
23.71 h, 54 ppm | 175
23.74 h, 97 ppm | 288
24.11 h, 54 ppm | 191
24.33 h, 97 ppm | 255
24.69 h, 97 ppm | 352
47.97 h, 97 ppm | 393
47.99 h, 97 ppm | 364
48.13 h, 97 ppm | 417
49.69 h, 54 ppm | 258
49.75 h, 54 ppm | 291
71.65 h, 54 ppm | 301
71.89 h, 54 ppm | 323
72.02 h, 97 ppm | 395
72.49 h, 97 ppm | 431
72.5 h, 97 ppm | 422
95.28 h, 54 ppm | 314
95.43 h, 54 ppm | 328
95.87 h, 97 ppm | 444
95.88 h, 97 ppm | 429
96.05 h, 97 ppm | 408
119.38 h, 54 ppm | 345
119.39 h, 54 ppm | 327
119.52 h, 97 ppm | 409
119.58 h, 97 ppm | 452
119.67 h, 97 ppm | 430
142.52 h, 54 ppm | 348
142.61 h, 54 ppm | 331
143.45 h, 97 ppm | 458
143.64 h, 97 ppm | 412
143.71 h, 97 ppm | 433
166.64 h, 54 ppm | 352
167.26 h, 97 ppm | 433
167.33 h, 97 ppm | 463
167.44 h, 97 ppm | 411
191.64 h, 97 ppm | 414
191.88 h, 97 ppm | 432
192.11 h, 97 ppm | 466

C=CCc1ccc(OC)c(OC)c1 [Methyleugenol]
Rat [7]
Conditions | concentration in plasma [ng/mL]
2 h | 32
10 min | 268
